Measured values from ChEMBL document CHEMBL3044867, “Antifungal activity of glyceollins isolated from soybean elicited with Aspergillus sojae” (2010).
In brackets after ≈: the same amount, converted by molar mass.

Key:
Botrytis cinerea [1] = experiment: Antifungal activity against Botryotinia fuckeliana KACC 40573 measured 2 to 4 days post dose by two fold dilution method; type: functional
Method in brief: (§1)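 Two-fold dilution MIC in potato dextrose broth tubes. The DMSO-dissolved sample was serially diluted to final 10, 25, 50, 100, 250, 500 and 750 μg/mL, then inoculated with 10 μL spore suspension (1 × 10^8 spores/mL, from 10-day cultures). Tubes were incubated 2-4 days at 28 C; the control tube held spores only. MIC was the lowest concentration with no visible growth.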

Phytophthora capsici [2] = experiment: Inhibition of spore germination of Phytophthora capsici KACC 40157 at 25 to 100 ug/mL; type: functional, organism-based; conditions: TDE = time-dependent effect
Fusarium oxysporum [3] = experiment: Antifungal activity against Fusarium oxysporum KACC 41083 assessed as inhibition of radial growth at 0.6 mg/disk incubated for 4 to 6 days by disk diffusion method; type: functional
Method in brief: (§2)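 Disk diffusion on PDA in 9 cm dishes. Sample in DMSO at 40 mg/mL; paper disks loaded with 5 or 15 μL, dried, and set equidistantly. A 6 mm agar plug of the pathogen was placed upside down in the centre. Plates were incubated at 25 C for 4-6 days, until solvent-control growth reached the edge. % inhibition = radial growth versus control; triplicate plates; mean ± SD of three experiments.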

Sclerotinia sclerotiorum [4] = experiment: Antifungal activity against Sclerotinia sclerotiorum KACC 41065 measured 2 to 4 days post dose by two-fold dilution method; type: functional; method in brief: as §1
Botrytis cinerea [5] = experiment: Antifungal activity against Botryotinia fuckeliana KACC 40573 assessed as inhibition of radial growth at 0.6 mg/disk incubated for 4 to 6 days by disk diffusion method; type: functional; method in brief: as §2
Fusarium oxysporum [6] = experiment: Inhibition of spore germination of Fusarium oxysporum KACC 41083; type: functional, organism-based
Method in brief: (§3)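 Glyceollins were tested at 10, 25, 50, 100, 250 and 500 μg/mL against a 1% DMSO control, with spore suspension at 1.0 × 10^8 spores/mL. 100 μL aliquots went on glass slides in triplicate and were kept in a moist chamber at 25 C for 24 h. Slides were fixed in lactophenol-cotton blue, about 200 spores were counted for germ tubes, and germination was expressed relative to control.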

Botrytis cinerea [7] = experiment: Inhibition of spore germination of Botryotinia fuckeliana KACC 40573; type: functional, organism-based; method in brief: as §3
Botrytis cinerea [8] = experiment: Antifungal activity against Botryotinia fuckeliana KACC 40573 assessed as inhibition of radial growth at 0.2 mg/disk incubated for 4 to 6 days by disk diffusion method; type: functional; method in brief: as §2
Sclerotinia sclerotiorum [9] = experiment: Antifungal activity against Sclerotinia sclerotiorum KACC 41065 assessed as inhibition of radial growth at 0.6 mg/disk incubated for 4 to 6 days by disk diffusion method; type: functional; method in brief: as §2
Phytophthora capsici [10] = experiment: Inhibition of spore germination of Phytophthora capsici KACC 40157 at 100 ug/mL; type: functional
Fusarium oxysporum [11] = experiment: Antifungal activity against Fusarium oxysporum KACC 41083 assessed as inhibition of radial growth at 0.2 mg/disk incubated for 4 to 6 days by disk diffusion method; type: functional; method in brief: as §2
Botrytis cinerea [12] = experiment: Inhibition of spore germination of Botryotinia fuckeliana KACC 40573 at 100 to 500 ug/mL; type: functional; method in brief: as §3
Phytophthora capsici [13] = experiment: Inhibition of spore germination of Phytophthora capsici KACC 40157 at 100 ug/mL measured 2 hr post dose; type: functional; conditions: KACC 40157, 2 h
Phytophthora capsici [14] = experiment: Inhibition of spore germination of Phytophthora capsici KACC 40157; type: functional, organism-based; method in brief: as §3
Phytophthora capsici [15] = experiment: Inhibition of spore germination of Phytophthora capsici KACC 40157 at 25 ug/mL measured 4 hr post dose; type: functional; conditions: KACC 40157, 4 h
Phytophthora capsici [16] = experiment: Inhibition of spore germination of Phytophthora capsici KACC 40157 at 250 ug/mL; type: functional; method in brief: as §3
Fusarium oxysporum [17] = experiment: Antifungal activity against Fusarium oxysporum KACC 41083 measured 2 to 4 days post dose by two-fold dilution method; type: functional; method in brief: as §1
Phytophthora capsici [18] = experiment: Antifungal activity against Phytophthora capsici KACC 40157 assessed as inhibition of radial growth at 0.2 mg/disk incubated for 4 to 6 days by disk diffusion method; type: functional; method in brief: as §2
Sclerotinia sclerotiorum [19] = experiment: Antifungal activity against Sclerotinia sclerotiorum KACC 41065 assessed as inhibition of radial growth at 0.2 mg/disk incubated for 4 to 6 days by disk diffusion method; type: functional; method in brief: as §2
Phytophthora capsici [20] = experiment: Antifungal activity against Phytophthora capsici KACC 40157 measured 2 to 4 days post dose by two fold dilution method; type: functional; method in brief: as §1
Sclerotinia sclerotiorum [21] = experiment: Inhibition of spore germination of Sclerotinia sclerotiorum KACC 41065; type: functional, organism-based; method in brief: as §3
Phytophthora capsici [22] = experiment: Inhibition of spore germination of Phytophthora capsici KACC 40157 at 100 ug/mL measured 3 hr post dose; type: functional; conditions: KACC 40157, 3 h
Fusarium oxysporum [23] = experiment: Inhibition of spore germination of Fusarium oxysporum KACC 41083 at 100 to 500 ug/mL; type: functional; method in brief: as §3
Phytophthora capsici [24] = experiment: Antifungal activity against Phytophthora capsici KACC 40157 assessed as inhibition of radial growth at 0.6 mg/disk incubated for 4 to 6 days by disk diffusion method; type: functional; method in brief: as §2
Sclerotinia sclerotiorum [25] = experiment: Inhibition of spore germination of Sclerotinia sclerotiorum KACC 41065 at 500 ug/mL; type: functional; method in brief: as §3

Which results are given for C=C(C)[C@@H]1Cc2cc3c(cc2O1)OC[C@@]1(O)c2ccc(O)cc2O[C@@H]31 [GLYCEOLLIN III]?
MIC (Botrytis cinerea [1]): 750 µg/mL (≈ 2220 µM); inhibition (Phytophthora capsici [2]): tde; inhibition (INH) (Fusarium oxysporum [3]): 40.1%; MIC (Sclerotinia sclerotiorum [4]): 50 µg/mL (≈ 148 µM); inhibition (INH) (Botrytis cinerea [5]): 22.1%; inhibition (Fusarium oxysporum [6]): Dose-dependent effect; inhibition (Botrytis cinerea [7]): Dose-dependent effect; inhibition (INH) (Botrytis cinerea [8]): 10.9%; inhibition (INH) (Sclerotinia sclerotiorum [9]): 61%; inhibition at 100 µg/mL (Phytophthora capsici [10]): 100%; inhibition (INH) (Fusarium oxysporum [11]): 27.4%; inhibition (INH) (Botrytis cinerea [12]): 40%; inhibition at 100 µg/mL (Phytophthora capsici [13]): 95%; inhibition (Phytophthora capsici [14]): Dose-dependent effect; inhibition at 25 µg/mL (Phytophthora capsici [15]): 50%; inhibition at 250 µg/mL (Phytophthora capsici [16]): 100%; MIC (Fusarium oxysporum [17]): 250 µg/mL (≈ 739 µM); inhibition (INH) (Phytophthora capsici [18]): 37.5%; inhibition (INH) (Sclerotinia sclerotiorum [19]): 48.2%; MIC (Phytophthora capsici [20]): 25 µg/mL (≈ 73.9 µM); inhibition (Sclerotinia sclerotiorum [21]): Dose-dependent effect; inhibition at 100 µg/mL (Phytophthora capsici [22]): 100%; inhibition (INH) (Fusarium oxysporum [23]): 40%; inhibition (INH) (Phytophthora capsici [24]): 40.5%; inhibition at 500 µg/mL (Sclerotinia sclerotiorum [25]): 100%

CC1(C)C=Cc2cc3c(cc2O1)OC[C@@]1(O)c2ccc(O)cc2O[C@@H]31 [GLYCEOLLIN II] was tested. Which MIC (Botrytis cinerea [1]) did it give?
Its MIC is 750 µg/mL (≈ 2220 µM).

What about the inhibition (Phytophthora capsici [2]) of the same molecule?
Its inhibition is “tde”.

And the “inhibition (INH)” value (Fusarium oxysporum [3])?
Its value is 40.1%.

What about the MIC (Sclerotinia sclerotiorum [4]) of the same molecule?
Its MIC is 50 µg/mL (≈ 148 µM).

And the “inhibition (INH)” value (Botrytis cinerea [5])?
The value was 22.1%.

And the inhibition (Fusarium oxysporum [6])?
Its inhibition is “Dose-dependent effect”.

And the inhibition (Botrytis cinerea [7])?
The inhibition was “Dose-dependent effect”.

And the “inhibition (INH)” value (Botrytis cinerea [8])?
Its value is 10.9%.

What about the “inhibition (INH)” value (Sclerotinia sclerotiorum [9]) of the same molecule?
The value was 61%.

And the inhibition at 100 µg/mL (Phytophthora capsici [10])?
Its inhibition at 100 µg/mL is 100%.

What about the “inhibition (INH)” value (Fusarium oxysporum [11]) of the same molecule?
The value was 27.4%.

And the “inhibition (INH)” value (Botrytis cinerea [12])?
Its value is 40%.

What about the inhibition at 100 µg/mL (Phytophthora capsici [13]) of the same molecule?
The inhibition at 100 µg/mL was 95%.

And the inhibition (Phytophthora capsici [14])?
The inhibition was “Dose-dependent effect”.

What about the inhibition at 25 µg/mL (Phytophthora capsici [15]) of the same molecule?
The inhibition at 25 µg/mL was 50%.

What about the inhibition at 250 µg/mL (Phytophthora capsici [16]) of the same molecule?
Its inhibition at 250 µg/mL is 100%.

And the MIC (Fusarium oxysporum [17])?
The MIC was 250 µg/mL (≈ 739 µM).

What about the “inhibition (INH)” value (Phytophthora capsici [18]) of the same molecule?
Its value is 37.5%.

And the “inhibition (INH)” value (Sclerotinia sclerotiorum [19])?
The value was 48.2%.

What about the MIC (Phytophthora capsici [20]) of the same molecule?
The MIC was 25 µg/mL (≈ 73.9 µM).

What about the inhibition (Sclerotinia sclerotiorum [21]) of the same molecule?
Its inhibition is “Dose-dependent effect”.

And the inhibition at 100 µg/mL (Phytophthora capsici [22])?
Its inhibition at 100 µg/mL is 100%.

What about the “inhibition (INH)” value (Fusarium oxysporum [23]) of the same molecule?
Its value is 40%.

What about the “inhibition (INH)” value (Phytophthora capsici [24]) of the same molecule?
The value was 40.5%.

And the inhibition at 500 µg/mL (Sclerotinia sclerotiorum [25])?
The inhibition at 500 µg/mL was 100%.

How did the MIC (Botrytis cinerea [1]) turn out when CC1(C)C=Cc2c(ccc3c2OC[C@@]2(O)c4ccc(O)cc4O[C@@H]32)O1 [GLYCEOLLIN I] was run?
The MIC was 750 µg/mL (≈ 2220 µM).

What about the inhibition (Phytophthora capsici [2]) of the same molecule?
The inhibition was “tde”.

And the “inhibition (INH)” value (Fusarium oxysporum [3])?
The value was 40.1%.

What about the MIC (Sclerotinia sclerotiorum [4]) of the same molecule?
Its MIC is 50 µg/mL (≈ 148 µM).

And the “inhibition (INH)” value (Botrytis cinerea [5])?
The value was 22.1%.

And the inhibition (Fusarium oxysporum [6])?
Its inhibition is “Dose-dependent effect”.

What about the inhibition (Botrytis cinerea [7]) of the same molecule?
The inhibition was “Dose-dependent effect”.

What about the “inhibition (INH)” value (Botrytis cinerea [8]) of the same molecule?
The value was 10.9%.

What about the “inhibition (INH)” value (Sclerotinia sclerotiorum [9]) of the same molecule?
The value was 61%.

What about the inhibition at 100 µg/mL (Phytophthora capsici [10]) of the same molecule?
The inhibition at 100 µg/mL was 100%.

What about the “inhibition (INH)” value (Fusarium oxysporum [11]) of the same molecule?
Its value is 27.4%.

And the “inhibition (INH)” value (Botrytis cinerea [12])?
The value was 40%.

What about the inhibition at 100 µg/mL (Phytophthora capsici [13]) of the same molecule?
Its inhibition at 100 µg/mL is 95%.

What about the inhibition (Phytophthora capsici [14]) of the same molecule?
The inhibition was “Dose-dependent effect”.

What about the inhibition at 25 µg/mL (Phytophthora capsici [15]) of the same molecule?
The inhibition at 25 µg/mL was 50%.

And the inhibition at 250 µg/mL (Phytophthora capsici [16])?
The inhibition at 250 µg/mL was 100%.

And the MIC (Fusarium oxysporum [17])?
Its MIC is 250 µg/mL (≈ 739 µM).

What about the “inhibition (INH)” value (Phytophthora capsici [18]) of the same molecule?
Its value is 37.5%.

What about the “inhibition (INH)” value (Sclerotinia sclerotiorum [19]) of the same molecule?
The value was 48.2%.

And the MIC (Phytophthora capsici [20])?
The MIC was 25 µg/mL (≈ 73.9 µM).

And the inhibition (Sclerotinia sclerotiorum [21])?
Its inhibition is “Dose-dependent effect”.

And the inhibition at 100 µg/mL (Phytophthora capsici [22])?
The inhibition at 100 µg/mL was 100%.

And the “inhibition (INH)” value (Fusarium oxysporum [23])?
The value was 40%.

What about the “inhibition (INH)” value (Phytophthora capsici [24]) of the same molecule?
Its value is 40.5%.

And the inhibition at 500 µg/mL (Sclerotinia sclerotiorum [25])?
Its inhibition at 500 µg/mL is 100%.
